Assay outcomes from PubChem.
PAD4 FP inh: human PAD4 inhibitors, primary screen, biochemical, fluorescence polarization, 1536-well format; 330,000 compounds, 0.41% hits; AID 485272, 2010; recombinant PAD4, RCA probe fluorescence polarization; inhibition, % at 6.36 µM;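 active = percent inhibition above a cutoff equal to the mean of all tested compounds plus 3 SD, cut at about 15% in these data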
E coli Lon inh: inhibitors of E. coli Lon protease, primary screen, biochemical, fluorescence polarization. P0A9M0. purified E. coli Lon protease. inhibition, % at 7.94 µM. 360,000 compounds, 0.42% hits; in the data active = inhibition above about 13%, passing the limit was not always enough
PRMT1 inh: PRMT1 methyltransferase inhibitors, primary screen, biochemical, fluorescence polarization. Protein arginine N-methyltransferase 1 (Homo sapiens), Q99873. recombinant PRMT1, activity-based probe fluorescence polarization. inhibition, % at 2.79 µM. 370,000 compounds, 1.3% hits;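 active = inhibition above about 21% made by adding two undisclosed values, limit read from the data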
TDP2 absorb: human TDP2 enzyme inhibitors, primary screen, biochemical, epi absorbance, recombinant enzyme; Tyrosyl-DNA phosphodiesterase 2 (Homo sapiens), O95551; inhibition, % at 12.8 µM; AID 720702, 2013; T5PNP hydrolysis, p-nitrophenol absorbance 415 nm; 370,000 compounds, 0.34% hits;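 active = inhibition above the mean of all tested compounds plus 3 SD, set per campaign, cut at about 25% in these data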
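test system = human TDP2 enzyme | input = TDP2 enzyme at 120 nM final | medium = 50 mM Tris-HCl pH 7.5 with Mg2+, KCl, DTT, BSA | also added = T5PNP substrate, 5 mM | times = 2 h at 37 °C | technique = epi absorbance | benchmarks = high control without enzyme, low control DMSO plus TDP2 | replication = each compound tested once, singlicate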
GSTO1 counter: inhibitors of recombinant GSTO1, primary screen, counter-screen for RBBP9 inhibitor project, biochemical, fluorescence polarization; Glutathione S-transferase omega-1 (Homo sapiens), P78417; activity-based probe fluorescence polarization; inhibition, % at 5.96 µM; 300,000 compounds, 1.1% hits; AID 1974, 2009;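 active = inhibition above the campaign mean inhibition plus 3 SD, cut at about 35% in these data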
Target sequence (P78417 whole entry, looked up): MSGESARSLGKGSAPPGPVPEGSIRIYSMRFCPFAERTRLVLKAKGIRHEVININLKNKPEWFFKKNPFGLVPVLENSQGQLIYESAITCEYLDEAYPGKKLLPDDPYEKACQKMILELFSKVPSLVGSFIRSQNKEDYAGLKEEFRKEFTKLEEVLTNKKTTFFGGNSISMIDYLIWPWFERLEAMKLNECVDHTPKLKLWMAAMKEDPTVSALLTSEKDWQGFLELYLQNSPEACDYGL
TDP2 inh conf: human TDP2 enzyme inhibitors, retest, confirmation, biochemical, epi absorbance, recombinant enzyme; inhibition, % at 12.8 µM; 1,100 compounds, 22% hits; shares compounds with TDP2 absorb; absorbance read-out; in the data active = inhibition above about 25%
Numbers stand for hits; i = inactive; nt = no result given. Compounds with a hit are over-represented: about 2.5% of the library has one in this group of screens.

SMILES	PAD4 FP inh	E coli Lon inh	PRMT1 inh	TDP2 absorb	GSTO1 counter	TDP2 inh conf
Cc1cccc(NC(=O)CCS(=O)(=O)c2ccc3c(c2)NC(=O)CS3)n1	i	i	i	i	i	nt
Cc1ccc(S(=O)(=O)N/N=C/c2ccccc2F)cc1[N+](=O)[O-]	i	i	i	29.0	i	i
CCCCNc1cc(NC(C)=O)cc2cc(OC)c(OC)cc12	i	i	i	29.8	35.0	29.1
N#CC1C(=O)Nc2cccnc21 (centres undefined)	nt	i	i	65.6	nt	i
COC(=O)C1=C(C)N(Cc2cccc(C(F)(F)F)c2)C(=NCc2ccc(C(F)(F)F)cc2)NC1c1ccccc1 (centres undefined)	nt	nt	i	i	nt	nt
COc1cc(O)c(C(CC(=O)N2CCC(C)CC2)c2ccc3c(c2)OCO3)c(OC)c1 (centres undefined)	nt	nt	i	i	nt	nt
Cc1ccc(S(=O)(=O)Nc2ccc(O)c3ccccc23)c(C)c1	nt	i	i	29.0	nt	i
COc1cc(CN2CC(C)OC(C)C2)cc(OC)c1 (centres undefined)	i	i	i	24.5	i	i
COC(=O)[C@]1(CNC(=O)c2cc(F)ccc2F)CC(=O)N(C)[C@@H]1c1ccccc1	nt	nt	i	i	nt	nt
Cc1ccsc1S(=O)(=O)n1c(CN2CCOCC2)nc2ccccc21	nt	nt	i	i	nt	nt
CC1(C)CC(=O)C=C(Nc2ccc(O)c(C(=O)O)c2)C1	i	i	i	25.4	i	i
N#CC1=C(S)N(c2ccccc2)C(c2ccc(-c3cc(Cl)ccc3Cl)o2)NC1=O (centres undefined)	i	i	i	i	i	nt
Cc1ccc(C2=C(O)C(=O)C(c3ccc(C)cc3)=C(O)C2=O)cc1	nt	i	i	i	nt	nt
CC(c1nc2scc(-c3ccccc3)c2c(=O)[nH]1)N1CCN(CC(=O)NC2CC2)CC1 (centres undefined)	nt	i	i	32.3	nt	i
CN1Cc2nnn(Cc3ccccc3)c2-c2ccccc2S1(=O)=O	nt	nt	i	i	nt	nt
Cc1nnc(SCC(=O)N2CCN(c3ccccc3)CC2)n1C1CC1	i	i	i	i	nt	nt
CC1CCN(CCCNC(=O)c2ccc(CS(=O)(=O)Cc3ccc(Cl)cc3)o2)CC1	i	i	i	27.1	i	i
COC(=O)[C@]12C[C@H](CC(=O)NCCc3ccccc3OC)C(=O)N(CCC3=CCCCC3)C1=C[C@H](C1CCCC1)O[C@@H]2C	nt	nt	i	i	nt	nt
O=C(O)C1=C(C(=O)O)C2C=CC1C2	nt	i	i	i	nt	nt
COc1ccc(S(=O)(=O)N2CCC(C(=O)NCc3ccncc3)CC2)cc1	i	i	i	25.7	i	i
CCN(CC)CCCN1C(=O)C2C(C(=O)Nc3ccc(C(C)C)cc3)C3C=CC2(O3)C1C(=O)NC1CCCCC1 (centres undefined)	i	i	i	26.7	i	i
CC[C@@H](CCC1CCCCC1)CN(c1ccccc1)S(C)(=O)=O	nt	nt	i	i	nt	nt
N#Cc1cc2ccc(N3CCOCC3)cc2cc1C#N	i	i	i	68.7	i	i
CC(C)(C)n1nnnc1C(c1cccnc1)N1CCOCC1 (centres undefined)	i	i	i	26.5	i	i
CC(C)Cc1nnc(NC(=O)CCC(=O)N2CCN(Cc3ccc(Cl)cc3)CC2)s1	i	i	i	i	i	nt
SMILES	PAD4 FP inh	E coli Lon inh	PRMT1 inh	TDP2 absorb	GSTO1 counter	TDP2 inh conf
O=C1C=C(O)c2[nH]c(=O)ccc2C1=O	nt	i	i	41.2	nt	41.8
CN(C)CCNc1ccc(CO)c2sc3ccc(O)cc3c(=O)c12	nt	i	i	i	nt	nt
Cn1cccc1C(=O)N1CCN(S(=O)(=O)c2ccc(C(C)(C)C)cc2)CC1	nt	nt	i	i	nt	nt
COc1ccc(-n2c(N)c(C(=O)NCc3ccco3)c3nc4ccccc4nc32)cc1	i	i	i	26.9	i	i
O=C(CN1CCCC1)Nc1ccc2c(c1)CCC2	i	i	i	27.8	i	i
O=C(NCc1cccnc1)Nc1ccc2c(c1)OCO2	i	i	i	i	i	nt
CCCC[C@H]1C2CC(OC(=O)Nc3cc(C)cc(C)c3)C(C2)[C@H]2CCCCN21 (some centres undefined)	nt	nt	i	i	nt	nt
